# “And” between values parts separate entries of the source, which are not always exact repeats. Identical values can stand only once.
# System: U2OS
# Test: Multiplex assay against U2OS
# Assay type: toxicity, cell-based
# Conditions: human
# How it was run: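 Four dyes were applied at seeding to live cells: Hoechst33342, BioTracker Green Microtubule Cytoskeleton Dye, MitoTracker Red and Annexin V Alexa Fluor 680. Imaging after compound addition used a CQ1 microscope at 37°C and 5% CO2. CellPathfinder machine-learning gating then sorted cells into Hoechst high-intensity objects or normal cells, normal cells into healthy, pyknosed or fragmented nuclei, and pyknosed cells into mitotic or apoptotic, with tubulin, mitochondrial-mass and membrane-permeability phenotypes given as per cents of healthy-nucleus cells.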
# [1] = 12 h, 1 µM, compound concentration 1 uM, replicate 1
# [2] = 12 h, 1 µM, compound concentration 1 uM, replicate 2
# [3] = 12 h, 10 µM, compound concentration 10 uM, replicate 1
# [4] = 12 h, 10 µM, compound concentration 10 uM, replicate 2
# [5] = 24 h, 1 µM, compound concentration 1 uM, replicate 1
# [6] = 24 h, 1 µM, compound concentration 1 uM, replicate 2
# [7] = 24 h, 10 µM, compound concentration 10 uM, replicate 1
# [8] = 24 h, 10 µM, compound concentration 10 uM, replicate 2
# [9] = 48 h, 1 µM, compound concentration 1 uM, replicate 1
# [10] = 48 h, 1 µM, compound concentration 1 uM, replicate 2
# [11] = 48 h, 10 µM, compound concentration 10 uM, replicate 1
# [12] = 48 h, 10 µM, compound concentration 10 uM, replicate 2
compound,measurement,setting,value
c1cn2cc(-c3ccc4cn[nH]c4c3)nc(Nc3ccc(N4CCOCC4)cc3)c2n1 [ENTOSPLETINIB],Population Apoptotic (%),[1],32%
same,Population Fragmented Nuclei (%),[1],13%
same,Population Healthy Nuclei (%),[1],66%
same,Population Hoechst High Intensity Objects (%),[1],4%
same,Population Membrane Permeable-Phenotype (%),[1],13%
same,Population Mitochondria Different-Phenotype (%),[1],36%
same,Population Mitotic Cells (%),[1],67%
same,Population Normal (%),[1],95%
same,Population Pyknosed Nuclei (%),[1],20%
same,Population Tubulin-Different-Phenotype (%),[1],41%
same,Total Cell Count,[1],172
same,Population Apoptotic (%),[2],40%
same,Population Fragmented Nuclei (%),[2],16%
same,Population Healthy Nuclei (%),[2],73%
same,Population Hoechst High Intensity Objects (%),[2],5%
same,Population Membrane Permeable-Phenotype (%),[2],10%
same,Population Mitochondria Different-Phenotype (%),[2],23%
same,Population Mitotic Cells (%),[2],60%
same,Population Normal (%),[2],94%
same,Population Pyknosed Nuclei (%),[2],9%
same,Population Tubulin-Different-Phenotype (%),[2],25%
same,Total Cell Count,[2],59
same,Population Apoptotic (%),[3],76%
same,Population Fragmented Nuclei (%),[3],37%
same,Population Healthy Nuclei (%),[3],7%
same,Population Membrane Permeable-Phenotype (%),[3],12%
same,Population Mitochondria Different-Phenotype (%),[3],61%
same,Population Mitotic Cells (%),[3],23%
same,Population Pyknosed Nuclei (%),[3],55%
same,Population Tubulin-Different-Phenotype (%),[3],73%
same,Total Cell Count,[3],161
same,Population Apoptotic (%),[4],92%
same,Population Fragmented Nuclei (%),[4],30%
same,Population Healthy Nuclei (%),[4],2%
same,Population Hoechst High Intensity Objects (%),[4],25%
same,Population Membrane Permeable-Phenotype (%),[4],21%
same,Population Mitochondria Different-Phenotype (%),[4],82%
same,Population Mitotic Cells (%),[4],7%
same,Population Normal (%),[4],74%
same,Population Pyknosed Nuclei (%),[4],67%
same,Population Tubulin-Different-Phenotype (%),[4],78%
same,Total Cell Count,[4],56
same,Population Apoptotic (%),[5],37%
same,Population Fragmented Nuclei (%),[5],12%
same,Population Healthy Nuclei (%),[5],70%
same,Population Membrane Permeable-Phenotype (%),[5],4%
same,Population Mitochondria Different-Phenotype (%),[5],33%
same,Population Mitotic Cells (%),[5],62%
same,Population Pyknosed Nuclei (%),[5],16%
same,Population Tubulin-Different-Phenotype (%),[5],24%
same,Total Cell Count,[5],182
same,Population Apoptotic (%),[6],14%
same,Population Fragmented Nuclei (%),[6],14%
same,Population Healthy Nuclei (%),[6],74%
same,Population Hoechst High Intensity Objects (%),[6],4%
same,Population Membrane Permeable-Phenotype (%),[6],17%
same,Population Mitochondria Different-Phenotype (%),[6],15%
same,Population Mitotic Cells (%),[6],85%
same,Population Normal (%),[6],95%
same,Population Pyknosed Nuclei (%),[6],11%
same,Population Tubulin-Different-Phenotype (%),[6],21%
same,Total Cell Count,[6],78
same,Population Apoptotic (%),[7],70%
same,Population Fragmented Nuclei (%),[7],35%
same,Population Healthy Nuclei (%),[7],6%
same,Population Hoechst High Intensity Objects (%),[7],23%
same,Population Membrane Permeable-Phenotype (%),[7],7%
same,Population Mitochondria Different-Phenotype (%),[7],49%
same,Population Mitotic Cells (%),[7],29%
same,Population Normal (%),[7],76%
same,Population Pyknosed Nuclei (%),[7],57%
same,Population Tubulin-Different-Phenotype (%),[7],53%
same,Total Cell Count,[7],186
same,Population Apoptotic (%),[8],89%
same,Population Fragmented Nuclei (%),[8],33%
same,Population Healthy Nuclei (%),[8],2%
same,Population Hoechst High Intensity Objects (%),[8],26%
same,Population Membrane Permeable-Phenotype (%),[8],8%
same,Population Mitochondria Different-Phenotype (%),[8],36%
same,Population Mitotic Cells (%),[8],10%
same,Population Normal (%),[8],73%
same,Population Pyknosed Nuclei (%),[8],64%
same,Population Tubulin-Different-Phenotype (%),[8],20%
same,Total Cell Count,[8],65
same,Population Apoptotic (%),[9],46%
same,Population Fragmented Nuclei (%),[9],9%
same,Population Membrane Permeable-Phenotype (%),[9],4%
same,Population Mitochondria Different-Phenotype (%),[9],14%
same,Population Mitotic Cells (%),[9],53%
same,Population Pyknosed Nuclei (%),[9],12%
same,Population Tubulin-Different-Phenotype (%),[9],13%
same,Total Cell Count,[9],206
same,Population Apoptotic (%),[10],37%
same,Population Fragmented Nuclei (%),[10],11%
same,Population Healthy Nuclei (%),[10],77%
same,Population Hoechst High Intensity Objects (%),[10],3%
same,Population Membrane Permeable-Phenotype (%),[10],22%
same,Population Mitochondria Different-Phenotype (%),[10],20%
same,Population Mitotic Cells (%),[10],62%
same,Population Normal (%),[10],96%
same,Population Pyknosed Nuclei (%),[10],10%
same,Population Tubulin-Different-Phenotype (%),[10],22%
same,Total Cell Count,[10],111
same,Population Apoptotic (%),[11],59%
same,Population Fragmented Nuclei (%),[11],33%
same,Population Healthy Nuclei (%),[11],7%
same,Population Hoechst High Intensity Objects (%),[11],29%
same,Population Membrane Permeable-Phenotype (%),[11],7%
same,Population Mitochondria Different-Phenotype (%),[11],21%
same,Population Mitotic Cells (%),[11],40%
same,Population Normal (%),[11],70%
same,Population Pyknosed Nuclei (%),[11],58%
same,Population Tubulin-Different-Phenotype (%),[11],16%
same,Total Cell Count,[11],232
same,Population Apoptotic (%),[12],82%
same,Population Fragmented Nuclei (%),[12],34%
same,Population Healthy Nuclei (%),[12],2%
same,Population Hoechst High Intensity Objects (%),[12],28%
same,Population Membrane Permeable-Phenotype (%),[12],20%
same,Population Mitochondria Different-Phenotype (%),[12],30%
same,Population Mitotic Cells (%),[12],17%
same,Population Normal (%),[12],71%
same,Population Pyknosed Nuclei (%),[12],63%
same,Population Tubulin-Different-Phenotype (%),[12],20%
same,Total Cell Count,[12],79
Cn1cc(C2=C(c3cn(C4CCN(Cc5ccccn5)CC4)c4ccccc34)C(=O)NC2=O)c2ccccc21 [ENZASTAURIN],Population Apoptotic (%),[1],65% and 50%
same,Population Fragmented Nuclei (%),[1],20% and 9%
same,Population Healthy Nuclei (%),[1],30% and 78%
same,Population Hoechst High Intensity Objects (%),[1],4% and 5%
same,Population Membrane Permeable-Phenotype (%),[1],58%
same,Population Mitotic Cells (%),[1],34% and 50%
same,Population Normal (%),[1],95% and 94%
same,Population Tubulin-Different-Phenotype (%),[1],48%
same,Total Cell Count,[1],159 and 95
same,Population Apoptotic (%),[2],76% and 37%
same,Population Fragmented Nuclei (%),[2],18% and 16%
same,Population Healthy Nuclei (%),[2],45% and 70%
same,Population Hoechst High Intensity Objects (%),[2],11% and 17%
same,Population Membrane Permeable-Phenotype (%),[2],63% and 33%
same,Population Mitotic Cells (%),[2],23% and 62%
same,Population Normal (%),[2],88% and 82%
same,Population Pyknosed Nuclei (%),[2],35% and 13%
same,Population Tubulin-Different-Phenotype (%),[2],100% and 34%
same,Total Cell Count,[2],147 and 102
same,Population Apoptotic (%),[5],89% and 53%
same,Population Fragmented Nuclei (%),[5],15% and 5%
same,Population Normal (%),[5],83% and 96%
same,Total Cell Count,[5],194 and 119
same,Population Apoptotic (%),[6],62%
same,Population Fragmented Nuclei (%),[6],14% and 8%
same,Population Hoechst High Intensity Objects (%),[6],14% and 10%
same,Population Membrane Permeable-Phenotype (%),[6],19%
same,Population Mitotic Cells (%),[6],37%
same,Population Normal (%),[6],85% and 89%
same,Population Tubulin-Different-Phenotype (%),[6],17%
same,Total Cell Count,[6],149 and 124
O=C(NCCN1CCOCC1)c1ccc2c(c1)C(=O)c1ccc(Nc3ccc(F)c(NC(=O)c4ccccc4)c3)cc1CC2 [FS-694],Population Apoptotic (%),[3],75% and 25%
same,Population Healthy Nuclei (%),[3],83% and 54%
same,Population Membrane Permeable-Phenotype (%),[3],67% and 52%
same,Population Mitochondria Different-Phenotype (%),[3],18% and 50%
same,Population Mitotic Cells (%),[3],25% and 74%
same,Population Normal (%),[3],95% and 53%
same,Population Pyknosed Nuclei (%),[3],8% and 13%
same,Population Tubulin-Different-Phenotype (%),[3],48% and 88%
same,Total Cell Count,[3],178 and 187
same,Population Fragmented Nuclei (%),[4],40% and 27%
same,Population Healthy Nuclei (%),[4],47% and 65%
same,Population Membrane Permeable-Phenotype (%),[4],53% and 54%
same,Population Mitotic Cells (%),[4],60% and 90%
same,Population Normal (%),[4],47% and 90%
same,Population Pyknosed Nuclei (%),[4],11% and 7%
same,Total Cell Count,[4],150 and 127
same,Population Apoptotic (%),[7],37% and 42%
same,Population Healthy Nuclei (%),[7],48% and 84%
same,Population Membrane Permeable-Phenotype (%),[7],54% and 41%
same,Population Mitotic Cells (%),[7],62% and 57%
same,Population Normal (%),[7],55% and 95%
same,Population Pyknosed Nuclei (%),[7],23% and 8%
same,Total Cell Count,[7],224 and 170
same,Population Apoptotic (%),[8],50%
same,Population Fragmented Nuclei (%),[8],45% and 17%
same,Population Healthy Nuclei (%),[8],39% and 76%
same,Population Membrane Permeable-Phenotype (%),[8],62% and 37%
same,Population Mitotic Cells (%),[8],50%
same,Population Normal (%),[8],47% and 91%
same,Population Pyknosed Nuclei (%),[8],14% and 5%
same,Total Cell Count,[8],160 and 131

# — ChEMBL document CHEMBL4689842, “EUbOPEN Chemogenomics Library wave 1” (2021)
